From ChEMBL document CHEMBL4732048, “Amphiphilic desmuramyl peptides for the rational design of new vaccine adjuvants: Synthesis, in vitro modulation of inflammatory response and molecular docking studies” (2021)
Activity calls are given as the source filed them. The calls are words filed in the database; no cut-off is given here.

Tests used:
THP-1 [1] = assay: Immunostimulatory activity in human THP-1 cells assessed as increase in ICAM-1 expression level at 20 uM incubated for 21 hrs by flow cytometry analysis; format: functional, cell-based
In short: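 THP-1 monocytes in RPMI-1640 with 10% heat-inactivated FBS and 1% antibiotic/antimycotic, 5% CO2, 37 °C. 0.5×10^6 cells/well pre-cultured 24 h, then exposed to 20 µM peptide for 21 h. Cells centrifuged, PBS-washed, resuspended in PBS/0.1% BSA, stained with PE anti-CD54 antibody; flow cytometry read-out of ICAM-1.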

THP-1 [2] = assay: Immunostimulatory activity in human THP-1 cells assessed as increase in LPS-induced ICAM-1 expression at 20 uM preincubated for 1 hr followed by LPS stimulation for 20 hrs by flow cytometry analysis; format: functional, cell-based; conditions: time 21.0 hrs
In short: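 Undifferentiated THP-1 monocytes (0.5×10^6/well, pre-cultured 24 h) pretreated 1 h with peptide (range 0.1–32 µM), then LPS 0.1 µg/mL added for 20 h. Cells pelleted, PBS-washed, resuspended in PBS with 0.1% BSA; ICAM-1 measured by flow cytometry.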

THP-1 [3] = assay: Immunostimulatory activity in human THP-1 macrophage assessed as increase in TNF-alpha production at 15 uM incubated for 24 hrs by ELISA; format: functional
In short: (§1)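 THP-1 monocytes (0.5×10^6) differentiated 48 h with PMA 20 ng/mL, PBS-washed, held 3 h in serum-free medium, then stimulated 24 h with peptide at 1, 15 or 30 µM. TNF-α in culture supernatants (stored −80 °C) measured by ELISA at 450 nm with 540 nm correction against a 2nd-order polynomial standard curve; mean of two experiments ± SEM; one-way ANOVA.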

THP-1 [4] = assay: Immunostimulatory activity in human THP-1 macrophage assessed as increase in TNF-alpha production at 30 uM incubated for 24 hrs by ELISA; format: functional, cell-based; in short: as §1
THP-1 [5] = assay: Immunostimulatory activity in human THP-1 macrophage assessed as increase in LPS-induced ICAM-1 expression by measuring mean fluorescence intensity at 20 uM preincubated for 1 hr followed by LPS stimulation for 20 hrs by flow cytometry analysis (reference value: 602.95); format: functional; conditions: time 21 hrs

| Structure (SMILES) | Activity (THP-1 [1]) | Activity (THP-1 [2]) | Activity (THP-1 [3]) [pg/mL] | Activity (THP-1 [4]) | Flu intensity (THP-1 [5]) |
| --- | --- | --- | --- | --- | --- |
| CCCCCCNC(=O)CC[C@@H](NC(=O)[C@H](C)NC(=O)COc1cccc(N(CCCO)CCCO)c1)C(N)=O | inactive | Active | 3306 | inactive |  |
| CCCCCCNC(=O)CC[C@@H](NC(=O)[C@H](C)NC(=O)COc1cccc(N(CCO)C(=O)CCC)c1)C(N)=O | inactive | Active | 2806 | inactive |  |
| CCCCCCNC(=O)CC[C@@H](NC(=O)[C@H](C)NC(=O)COc1cccc(N(CCCO)C(=O)CCC)c1)C(N)=O | inactive | Active | 3105 | inactive | 905.38 |
| CCCCCCNC(=O)CC[C@@H](NC(=O)[C@H](C)NC(=O)COc1cccc(N(CCO)CCO)c1)C(N)=O | inactive | Active | 3111 | inactive |  |
| CCCCCCNC(=O)CC[C@@H](NC(=O)[C@H](C)NC(=O)COc1cccc(NCCO)c1)C(N)=O | inactive | Active | 3226 | inactive |  |
| CCCCCCNC(=O)CC[C@@H](NC(=O)[C@H](C)NC(=O)COc1cccc(NCCCO)c1)C(N)=O | inactive | Active | 3622 | inactive |  |
| CCCCCCNC(=O)CC[C@@H](NC(=O)[C@H](C)NC(=O)COc1cccc(N(CCCO)C(C)=O)c1)C(N)=O | inactive | Active | 2902 | inactive |  |
| CCCCCCNC(=O)CC[C@@H](NC(=O)[C@H](C)NC(=O)COc1cccc(N(CCO)C(C)=O)c1)C(N)=O | inactive | Active | 3342 | inactive |  |
| CCCCOC(=O)[C@@H](CCC(N)=O)NC(=O)[C@H](C)NC(=O)[C@@H](C)O[C@H]1[C@H](O)[C@@H](CO)O[C@H](O)[C@@H]1NC(C)=O | inactive |  | 2694 |  | 1436.05 |
